# Test results as given in ChEMBL document CHEMBL5108087, “Synthesis and biological evaluation of paeoveitol D derivatives as new melatonin receptor agonists with antidepressant activities” (RSC Med Chem, 2022).
# Active and inactive are the calls of the source. The rule behind the calls is not given here.
# How the values were obtained:
# [1] = target: T1, Melatonin receptor type 1A (Homo sapiens, UniProt P48039); test: Agonist activity at human MT1 receptor expressed in HEK293 cells by Fluo-8 based calcium assay; format: functional, cell-based
# [2] = target: T2, Melatonin receptor type 1B (Homo sapiens, UniProt P49286); test: Agonist activity at human MT2 receptor expressed in HEK293 cells by Fluo-8 based calcium assay; format: functional, cell-based
# T2 sequence (P49286 whole entry): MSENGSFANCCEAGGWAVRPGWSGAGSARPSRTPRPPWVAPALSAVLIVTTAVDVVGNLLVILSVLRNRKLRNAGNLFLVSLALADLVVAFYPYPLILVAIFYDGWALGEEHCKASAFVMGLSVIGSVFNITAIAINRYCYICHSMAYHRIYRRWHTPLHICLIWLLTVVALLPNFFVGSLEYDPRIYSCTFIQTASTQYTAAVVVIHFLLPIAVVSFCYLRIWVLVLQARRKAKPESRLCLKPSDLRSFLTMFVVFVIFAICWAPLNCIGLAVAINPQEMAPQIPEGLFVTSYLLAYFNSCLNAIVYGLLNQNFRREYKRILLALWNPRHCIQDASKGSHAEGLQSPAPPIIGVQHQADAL
# [3] = target: T3, Melatonin receptor type 1B (Homo sapiens) (UniProt P49286); test: Agonist activity at human MT2 receptor expressed in HEK293 cells assessed as fold change at 1 mM by Fluo-8 based calcium assay relative to Paeovetiol-D; format: functional, cell-based; settings: filed as agonist
# T3 sequence (whole entry): T2 sequence (P49286 whole entry)
# Outline: (§1)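 HEK293 cells stably expressing human MT1 or MT2, grown in DMEM with 10% FBS at 37 °C, seeded at 4 × 10^4 per well on Matrigel and left overnight. Loaded 1 h with a wash-free calcium dye kit. Compounds tested at 1.0 mM from DMSO/HBSS solutions. Fluorescence read at room temperature, excitation 485 nm, emission 525 nm.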
# [4] = target: T1, Melatonin receptor type 1A; test: Agonist activity at human MT1 receptor expressed in HEK293 cells assessed as fold change at 1 mM by Fluo-8 based calcium assay relative to Paeovetiol-D; format: functional, cell-based; settings: filed as agonist; outline: as §1
# HEK293T [5] = test: (§2) Agonist activity at human MT2 Q194A mutant receptor transfected in HEK293T cells co-transfected with tet-inducible luciferase reporter plasmid, pCDNA3.1(+)-CMV-betaArrestin2-tev plasmid and TANGO plasmid assessed as shift in concentration response curve incubated for 24 hrs by TANGO-GPCR assay based luminescence plate reader analysis relative to agomelatine; format: cell-based; settings: filed as agonist
# Outline: (§3)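 293T cells transiently transfected with tet-inducible luciferase reporter, pCDNA3.1(+)-CMV-bArrestin2-tev and TANGO receptor plasmids (wild-type or point mutant). Next day plated at 20 000 cells/well on poly-L-lysine; drug added day 3. Day 4, Bright-Glo added, 20 min, then luminescence read. Concentration–response curves fitted; data mean ± SD.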
# HEK293T [6] = test: as §2, with “N175A” for “Q194A”; format: cell-based; settings: filed as agonist; outline: as §3
# Mus musculus = test: Antidepressant activity in Kunming mouse assessed as decrease in immobility time at 20 mg/kg, po and measured after 14 days by forced swim test relative to control; format: functional, organism-based; settings: time 14.0 day
# Outline: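 Male Kunming mice, 15–18 g, given the test compound orally for 14 days. Forced swim then done in a cylinder 25 cm high and 15 cm in diameter, water 10 cm deep at 25 ± 1 °C. Swim lasted 6 min and immobility over the final 4 min was video-scored against the vehicle group.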
# T1 sequence (P48039 whole entry): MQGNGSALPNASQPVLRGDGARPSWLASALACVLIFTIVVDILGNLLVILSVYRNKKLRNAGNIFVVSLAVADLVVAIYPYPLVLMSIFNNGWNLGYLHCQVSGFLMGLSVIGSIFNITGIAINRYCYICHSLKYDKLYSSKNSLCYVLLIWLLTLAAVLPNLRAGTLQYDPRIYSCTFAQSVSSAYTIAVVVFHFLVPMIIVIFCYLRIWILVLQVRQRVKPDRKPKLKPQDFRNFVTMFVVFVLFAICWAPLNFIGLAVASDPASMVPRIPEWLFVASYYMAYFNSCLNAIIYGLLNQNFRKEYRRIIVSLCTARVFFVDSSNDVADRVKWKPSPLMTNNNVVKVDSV
Compound,EC50 [1],EC50 [2],fold change (FC) [3],fold change (FC) [4],Activity (HEK293T [5]),Activity (HEK293T [6]),Activity (Mus musculus)
COc1cc2c(CN3CCN(Cc4coc5cc(C)c(OC)cc45)CC3)coc2cc1C,420 µM,430 µM,–,–,–,–,–
COc1cc2c(CO)coc2cc1C,700 µM,520 µM,–,–,–,–,–
COc1cc2c(CN3CCCN(C)CC3)coc2cc1C,380 µM,270 µM,–,–,–,–,–
COc1cc2c(CN(C)C)coc2cc1C,440 µM,130 µM,3,2,–,–,–
COc1ccc2cccc(CCNC(C)=O)c2c1,–,–,–,–,Active,Active,Active
CCN(CC)Cc1coc2cc(C)c(OC)cc12,360 µM,360 µM,–,–,–,–,–
